A selection: hits, their analogues and other compounds. The true share with any hit is near 1.7%.
Rpn11 inh: blocks the human proteasome subunit Rpn11; inhibition, % at 20 µM; actives 0.59% (n = 360,000); AID 588493; O00487; human 26S proteasome, Ub4-pepOG fluorescence polarization; 20S core pre-blocked with epoxomicin;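 active = inhibition at 20 µM, scaled to each plate's controls, above about 33%, limit read from the data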
Target sequence (O00487 whole entry, looked up): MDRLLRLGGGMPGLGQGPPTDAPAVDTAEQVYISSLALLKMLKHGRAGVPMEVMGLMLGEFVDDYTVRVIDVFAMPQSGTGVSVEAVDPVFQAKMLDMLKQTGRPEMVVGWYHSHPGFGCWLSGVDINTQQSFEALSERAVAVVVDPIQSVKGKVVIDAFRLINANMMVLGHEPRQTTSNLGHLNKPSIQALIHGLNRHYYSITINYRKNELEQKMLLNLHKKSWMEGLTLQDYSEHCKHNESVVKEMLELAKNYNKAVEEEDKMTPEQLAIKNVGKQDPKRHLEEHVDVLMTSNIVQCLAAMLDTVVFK
IDE cell inh: inhibitors of human insulin-degrading enzyme in cells; actives 0.41% (n = 320,000); AID 434962; inhibition, % at 5.59 µM; P14735; HEK cells, FAbetaB cleavage, fluorescence polarization;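 active = percent inhibition above the average of all tested compounds plus 3 SD, set per screening campaign, cut at about 16% in these data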;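 also: IDE supplied by intact live HEK cells; FP after avidin binding of uncleaved biotin substrate so inhibition keeps polarization high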
TPT1 inh: blocks Candida albicans tRNA 2'-phosphotransferase | AID 1962 | actives 0.81% (n = 300,000) | recombinant caTPT1, FP RNA substrate dephosphorylation | inhibition, % at 5 µM;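 active = inhibition above the mean of all tested compounds plus 3 SD, set per screening campaign, cut at about 24% in these data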
HNF4A DNA FP: change in binding of human HNF4 alpha to DNA | HNF4a-FITC DNA binding, fluorescence polarization, 1 h | activity change, % at 10 µM | actives 0.3% (n = 360,000); in the data active = activity change above about 30%, passing the limit was not always enough
IDE cell activ: boosts human insulin-degrading enzyme activity in HEK cells; P14735; FAbeta-B cleavage, fluorescence polarization; 0% vehicle, 100% cell-free pure enzyme wells; activation, % at 5.96 µM; actives 0.073% (n = 340,000);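 active = activation above the mean of all tested compounds plus 3 SD, set per screening campaign, cut at about 17% in these data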
CSN inh: CSN deneddylation inhibition; AID 651999; actives 0.38% (n = 360,000); Purified CSN, SCF-Nedd8-OG deneddylation, fluorescence polarization; inhibition, % at 12.5 µM; Q92905;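 active = pattern-corrected inhibition above about 35%, with an unprinted fluorescence ratio check between 0.5 and 1.5, limit read from the data, passing the limit was not always enough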
Target sequence (Q92905 whole entry, looked up, one chain of several): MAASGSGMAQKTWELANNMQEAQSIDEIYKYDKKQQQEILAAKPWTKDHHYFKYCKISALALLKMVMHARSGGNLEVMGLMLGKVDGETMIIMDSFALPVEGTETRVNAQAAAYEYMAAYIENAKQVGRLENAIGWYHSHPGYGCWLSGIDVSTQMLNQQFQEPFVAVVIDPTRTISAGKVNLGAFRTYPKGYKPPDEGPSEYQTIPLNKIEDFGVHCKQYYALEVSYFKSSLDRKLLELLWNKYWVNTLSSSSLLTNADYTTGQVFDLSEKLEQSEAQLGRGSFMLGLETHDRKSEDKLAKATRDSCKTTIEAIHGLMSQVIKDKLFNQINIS
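Assay system: Purified human Csn5 enzyme expressed in HEK293T cells | Amount: Enzyme 0.24 nM | Measured by: Fluorescence polarization readout | Medium: Tris/NaCl/DTT buffer, pH 7.5 | Compound dosing: One concentration, 12.5 µM, 0.25% DMSO | Times: 90 min incubation of compound, enzyme and substrate at room temperature | Control set: no-enzyme wells high, enzyme-with-substrate wells low | Read-out: % inhibition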
Rpn11 confirm: Rpn11 inhibition confirmation, single concentration. actives 29% (n = 1,900). inhibition, % at 20 µM. shares compounds with Rpn11 inh. purified human 26S proteasome, Ub4-pepOG fluorescence polarization; proteasome pretreated with epoxomicin. AID 602318
MMP-2 counter: MMP-2 (human) inhibition counter-screen; shares compounds with Rpn11 inh; recombinant MMP-2, FRET peptide cleavage fluorescence; inhibition, % at 20 µM; actives 4% (n = 1,900); AID 602330;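 also: human MMP-2 activated beforehand with APMA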
Thrombin FP: counter-screen for RPN11 inhibitors: inhibition of bovine thrombin. shares compounds with Rpn11 inh. bovine thrombin cleavage of Ub4-pepOG, fluorescence polarization. inhibition, % at 20 µM. actives 13% (n = 1,900). AID 602333;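 active = mean inhibition at least 40% at 20 µM, or signal 3 deviations below plate average, so some actives read negative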
Each line names hits and unclear results; the compound was inactive in the other large screens (follow-up assays come after a bar, where shown). Rule as the data show it, unless noted: active = inhibition above about 40%; inactive = the rest.

Cc1ccn2c(NC3CCCCC3)c(-c3cccc(-c4cccc(Cl)c4)c3)nc2c1	Rpn11 inh 43.6 | Rpn11 confirm inactive | MMP-2 counter inactive | Thrombin FP inactive
O=C1C(=Cc2cn(-c3ccccc3)nc2-c2ccc(OCc3ccccc3F)cc2)SC(=S)N1CCS(=O)(=O)O	Rpn11 inh 82.9 (no result: IDE cell inh, TPT1 inh, IDE cell activ) | Rpn11 confirm 103.3 | MMP-2 counter 57.8 | Thrombin FP 163.3
Cc1nc2oc3ccccc3c(=O)c2cc1C(=O)O	none
CCOC(=O)C1=C(C)Nc2sc(C(=O)c3ccc(F)cc3)c(N)c2C1c1ccc(C(=O)OC)cc1 (stereo not given)	Rpn11 inh 38.1 | Rpn11 confirm inactive | MMP-2 counter inactive | Thrombin FP inactive
NC1=NC(=O)/C(=C/c2cccs2)S1	none
O=C(CCN1C(=O)/C(=C/C=C/c2ccccc2)SC1=S)Nc1ccccn1	Rpn11 inh 38 | Rpn11 confirm inactive | MMP-2 counter inactive | Thrombin FP inactive
CN(C)c1ccc(/C=C2/C=C(c3ccc4c(c3)CCCC4)OC2=O)cc1	Rpn11 inh 69, HNF4A DNA FP 45 | Rpn11 confirm inactive | MMP-2 counter inactive | Thrombin FP inactive
CC(C)(C)OC(=O)N1CCC[C@@H]1C(=O)NCc1ccccc1Cl	none (no result: Rpn11 inh, IDE cell inh, TPT1 inh, IDE cell activ)
CCOC(=O)[C@]12CCCC=C1N(Cc1ccc3c(c1)OCO3)C(=O)[C@H](CC(=O)NCCc1ccccc1OC)C2	none (no result: Rpn11 inh, IDE cell inh, TPT1 inh, IDE cell activ)
O=C1C2C3C=CC(CC3)C2C(=O)N1/N=C/c1ccc(O)cc1 (stereo not given)	none
CN1CCCC1CCNc1ccc2c(=O)c3ccccc3oc2c1 (stereo not given)	none
COc1ccccc1S(=O)(=O)N(C)C[C@@H]1OCc2cnnn2CCCC(=O)N([C@@H](C)CO)C[C@@H]1C	none (no result: IDE cell inh, TPT1 inh, IDE cell activ)
O=C(O)c1ccc(/C=C2\SC(=S)N(Nc3ccccc3)C2=O)cc1	none
O=C(Nc1c(-c2ccc3c(c2)OCO3)[nH][nH]c1=O)c1cnccn1	none (no result: IDE cell inh, TPT1 inh, IDE cell activ)
COc1cc(C)ccc1Oc1ccc([N+](=O)[O-])cc1	none (no result: IDE cell inh, TPT1 inh)
CCc1ccc(CNC(=O)C2CCCN(c3nnc(C)c4c(C)n(-c5ccccc5)nc34)C2)cc1 (stereo not given)	Rpn11 inh 60.5 | Rpn11 confirm inactive | MMP-2 counter inactive | Thrombin FP inactive
O=C(O)c1ccc(CN2C[C@@H](CO)O[C@@H](n3cnc4c(NCc5ccc(F)cc5)ncnc43)C2)cc1	none (no result: IDE cell inh, TPT1 inh, IDE cell activ)
C[n+]1ccc(/C=C/c2cccs2)cc1	none
COc1ccc2c(c1)CCc1sc(NC(=O)c3ccco3)nc1-2	none
COc1ccc2oc(C(=O)NC(C)c3ccccn3)c(C)c2c1 (stereo not given)	none (no result: TPT1 inh)
COC(=O)c1ccc(/C=N/OCC(=O)NCCc2ccc(OC)c(OC)c2)cc1	Rpn11 inh 33 | Rpn11 confirm inactive | MMP-2 counter inactive | Thrombin FP inactive
C#CCOCCOCCOCCNc1nc(N2CCN(C(=O)CCCCCCCCCCNC(=O)Cn3cc(CCCCCN)nn3)CC2)nc(N2CCN(C(=O)CCCCCCCCCCNC(=O)[C@@H](CCSC)n3cc(CCO)nn3)CC2)n1	Rpn11 inh 42, IDE cell activ 31 | Rpn11 confirm inactive | MMP-2 counter inactive | Thrombin FP inactive
O=C(Nc1ccc(Cl)c(Cl)c1)Nc1nnc(-c2ccncc2)s1	Rpn11 inh 161 | Rpn11 confirm inactive | MMP-2 counter inactive | Thrombin FP inactive
CCOc1ccc(C2NC(=O)C(C#N)=C(S)N2c2ccc(C)cc2)cc1OC (stereo not given)	Rpn11 inh 70, HNF4A DNA FP 31 | Rpn11 confirm inactive | MMP-2 counter inactive | Thrombin FP inactive
CN(C)c1nc(N)nc(CSc2nnnn2-c2ccc(Cl)cc2)n1	none (no result: IDE cell inh, TPT1 inh, IDE cell activ)
COc1cc(/C=C(\CCC(=O)O)c2nc3ccccc3s2)ccc1OCC(=O)Nc1c(Cl)cccc1Cl	Rpn11 inh 73 (no result: TPT1 inh) | Rpn11 confirm inactive | MMP-2 counter inactive | Thrombin FP inactive
CC1CCC2(CC1)NC(=O)N(CC(=O)Nc1sc3c(c1C(N)=O)CCC3)C2=O (stereo not given)	Rpn11 inh 64.7 | Rpn11 confirm inactive | MMP-2 counter inactive | Thrombin FP inactive
COc1ccc(Cn2nnnc2C(c2cc(OC)ccc2OC)N2CCC(C(N)=O)CC2)cc1 (stereo not given)	Rpn11 inh 125 | Rpn11 confirm inactive | MMP-2 counter inactive | Thrombin FP inactive
O=C(NCc1ccccc1)C(c1ccc(-c2ccccc2)cc1)n1c(=O)c(-c2ccco2)nc2ccccc21 (stereo not given)	none (no result: Rpn11 inh, IDE cell inh, TPT1 inh, IDE cell activ)
Cc1ccc2nc(-c3ccc(F)cc3)c(CC3CCCCC3)n2c1	none (no result: Rpn11 inh, IDE cell inh, TPT1 inh, IDE cell activ)
COc1ccc(-c2nnc(SC)nc2-c2ccc(OC)c([N+](=O)[O-])c2)cc1[N+](=O)[O-]	Rpn11 inh 103 | Rpn11 confirm inactive | MMP-2 counter 70 | Thrombin FP inactive
COc1ccc(C2CC(c3cccs3)=NN2C(=O)CSC2=NCCS2)cc1 (stereo not given)	Rpn11 inh 80 | Rpn11 confirm inactive | MMP-2 counter inactive | Thrombin FP inactive
Cc1sc2nc(CSc3ccc([N+](=O)[O-])c(C(F)(F)F)c3)[nH]c(=O)c2c1C	Rpn11 inh 41 | Rpn11 confirm inactive | MMP-2 counter inactive | Thrombin FP inactive
CC[C@]12c3[nH]c4ccc(Cl)cc4c3CCN1C(=O)[C@@H](CC(=O)NCc1ccco1)C[C@@H]2C(=O)N1CCN(C(=O)c2ccco2)CC1	none (no result: IDE cell inh, TPT1 inh)
COc1cc(C(=O)N2CCCCC2c2cc(C(=O)Nc3ccccc3)no2)cc(OC)c1C (stereo not given)	none (no result: IDE cell inh, TPT1 inh, IDE cell activ)
Cn1c(C(=O)NCCN2CCN(Cc3ccccc3)CC2)cc2c(=O)n(C)c3ccccc3c21	none
COc1ccc(-c2ccc(C#N)c(SCC(=O)Nc3sc4c(c3C#N)CCC4)n2)cc1OC	Rpn11 inh 83.1, HNF4A DNA FP 47.4 | Rpn11 confirm inactive | MMP-2 counter inactive | Thrombin FP inactive
C=CC[n+]1c(-c2ccc(OCC)cc2)csc1NNC(=O)Nc1ccccc1	Rpn11 inh 42 | Rpn11 confirm inactive | MMP-2 counter inactive | Thrombin FP inactive
CCN(CC)c1nc2c3c(nc4c(c3c1C#N)CC(=O)N4c1ccc(Cl)cc1)NC(C)=N2	Rpn11 inh 43 | Rpn11 confirm inactive | MMP-2 counter inactive | Thrombin FP inactive
CC(=O)c1ccc(N2CCN(C(=O)Cc3cccs3)CC2)cc1	Rpn11 inh 62, HNF4A DNA FP 88 | Rpn11 confirm inactive | MMP-2 counter 50 | Thrombin FP inactive
Nc1[nH]c(C(=O)c2ccccc2)c(-c2ccc(Br)cc2)c1C(=O)c1ccc(Br)cc1	none (no result: Rpn11 inh, IDE cell inh, TPT1 inh, IDE cell activ)
O=c1ccc(NS(=O)(=O)c2ccccc2)cn1Cc1ccc(Cl)c(Cl)c1	Rpn11 inh 35.7 | Rpn11 confirm inactive | MMP-2 counter inactive | Thrombin FP inactive

From PubChem BioAssay
